MBD2 DNA inh: blocks human MBD2 binding to methylated DNA | Q9UBB5 | TR-FRET, MBD2 binding to methylated oligonucleotide | inhibition, % at 4.4 µM | 370,000 tested, 0.31% active | AID 686964; in the data active = inhibition above about 13%
ARFGAP1 inhibitor: rat ARFGAP1 inhibition. Arfgap1-stimulated ARF1 GTP hydrolysis, GDP FP detection. inhibition, % at 16.5 µM. 360,000 tested, 0.26% active. AID 651572;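 active = inhibition above a per-plate limit, mean inhibition of low control wells plus 3 SD, cut at about 25% in these data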;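 also: 0% = DMSO wells with enzyme and 100% = wells lacking Arfgap1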
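Replicates: Single well per compound | Assay system: Truncated rat Arfgap1 GAP domain | Control set: No-Arfgap1 wells (100%) versus DMSO full-reaction wells (0%) | Times: Enzyme reaction 120 min at 25 °C after 20 min preincubation | Reagent: Human ARF1(Δ1-17)-GTP substrate | Measured by: Tracer-displacement fluorescence polarization with EDTA stop, 620/688 nm | Measure: Percent inhibition of Arfgap1-stimulated GTP hydrolysis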
TDP2 absorb: TDP2 (human) inhibition, absorbance primary screen; O95551; recombinant TDP2, T5PNP hydrolysis, p-nitrophenol absorbance 415 nm; inhibition, % at 12.8 µM; 370,000 tested, 0.34% active;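 active = inhibition above the mean of all tested compounds plus 3 SD, set per campaign, cut at about 25% in these data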;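 also: 0% = DMSO with enzyme and 100% = buffer with substrate but no TDP2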
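System – recombinant human TDP2 · Amount – 120 nM TDP2 per well · Buffer or medium – Mg2+-containing Tris-HCl buffer, pH 7.5 · Reagent – T5PNP substrate, 5 mM · Dosing – 12.8 µM single point, 1% DMSO · Incubation – 2 h at 37 °C · Measured by – epi absorbance · Read-out basis – percent inhibition · Benchmarks – high control without enzyme, low control DMSO plus TDP2 · Repeats – singlicate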
UHRF1 binding: human UHRF1 methylated DNA binding inhibitors | inhibition, % at 4.4 µM | Q96T88 | UHRF1 binding to methylated oligo, TR-FRET | 370,000 tested, 0.75% active | AID 687016; in the data active = inhibition above about 21%;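 also: UHRF1 SRA domain binding a hemimethylated CpG hairpin DNA probe; 0% = median of test compound wells and 100% = reference inhibitor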
Target sequence (Q96T88 whole entry, looked up, the tested form may be a part): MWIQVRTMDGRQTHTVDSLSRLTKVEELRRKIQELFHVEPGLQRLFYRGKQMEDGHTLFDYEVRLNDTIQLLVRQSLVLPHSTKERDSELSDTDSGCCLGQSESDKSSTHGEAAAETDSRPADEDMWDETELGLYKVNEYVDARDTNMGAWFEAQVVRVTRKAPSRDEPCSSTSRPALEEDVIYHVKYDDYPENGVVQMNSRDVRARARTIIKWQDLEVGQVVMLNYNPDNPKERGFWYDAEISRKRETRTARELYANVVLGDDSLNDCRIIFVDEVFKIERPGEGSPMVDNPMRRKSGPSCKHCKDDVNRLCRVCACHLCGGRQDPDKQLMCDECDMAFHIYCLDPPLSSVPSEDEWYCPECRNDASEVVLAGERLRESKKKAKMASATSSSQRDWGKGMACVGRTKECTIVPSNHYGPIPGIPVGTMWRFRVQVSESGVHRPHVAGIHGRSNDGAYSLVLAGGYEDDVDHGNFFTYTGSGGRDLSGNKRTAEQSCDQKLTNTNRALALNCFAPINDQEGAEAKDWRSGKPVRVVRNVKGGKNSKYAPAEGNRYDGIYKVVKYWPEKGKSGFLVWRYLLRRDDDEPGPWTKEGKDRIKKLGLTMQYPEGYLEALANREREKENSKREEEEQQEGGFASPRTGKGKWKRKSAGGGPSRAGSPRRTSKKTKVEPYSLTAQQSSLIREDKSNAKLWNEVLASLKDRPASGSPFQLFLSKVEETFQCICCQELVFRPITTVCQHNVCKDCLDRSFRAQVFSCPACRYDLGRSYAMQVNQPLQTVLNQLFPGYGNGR
LEDGF integ inh: blocks HIV-1 LEDGF/p75-dependent DNA integration. TR-FRET IN-LEDGF/p75 DNA integration, Eu/Cy5. inhibition, % at 3.7 µM. 370,000 tested, 0.64% active. AID 743269;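 active = inhibition above the screen-wide mean plus 3 SD, cut at about 13% in these data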;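 also: signal is the Cy5 over europium emission ratio at 671 and 618 nm; 0% = plate median of compound wells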
ASAP1 inh: ASAP1 ArfGAP inhibition; inhibition, % at 16.5 µM; Q9ULH1; AID 624377; 360,000 tested, 0.19% active; ASAP1-stimulated ARF1 GTP hydrolysis, GDP FP detection; in the data active = inhibition above about 25%;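 also: 0% = vehicle with enzyme and substrate and 100% = no enzyme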
IN multimer act: activates HIV-1 integrase multimerization in LEDGF counter-screen; shares compounds with LEDGF integ inh; TR-FRET HIV-1 integrase multimerization, biochemical; activation, % at 7.7 µM; 2,000 tested, 17% active; AID 1053131; in the data active = activation above about 8.9%
TR-FRET interf: optically interferes with TR-FRET readout in LEDGF counter-screen; inhibition, % at 7.7 µM; 2,000 tested, under 10 active; shares compounds with LEDGF integ inh; AID 1053135; TR-FRET optical interference counterscreen, HIV-1 IN multimerization;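 active = inhibition above the mean over all tested compounds plus 3 SD, which no compound reached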;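 also: 0% = integrase with antibodies and DMSO and 100% = antibodies without integrase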
IN-LEDGF confirm: LEDGF/p75-dependent HIV-1 integration inhibition, confirmation. shares compounds with LEDGF integ inh. TR-FRET LEDGF/p75-dependent HIV-1 integration, biochemical. inhibition, % at 3.7 µM. 2,000 tested, 36% active. AID 1053136; in the data active = inhibition above about 14%
An asterisk follows results filed as active; . = not tested or not shown. Hits are enriched below; roughly 2% of the tested compounds scored in any of these assays.

SMILES	MBD2 DNA inh	ARFGAP1 inhibitor	TDP2 absorb	UHRF1 binding	LEDGF integ inh	ASAP1 inh	IN multimer act	TR-FRET interf	IN-LEDGF confirm
O=C(NCc1ccc(Cl)cc1)c1ccc(Br)o1	1	-17	8	-1	56*	-2	0	-2	-7
CCCCCC(=O)N1CCCC1	3	-8	4	1	-4	3	.	.	.
COC(=O)[C@]12C[C@H](CC(=O)N3CCSCC3)C(=O)N(CCC3=CCCCC3)C1=C[C@H](C(C)C)O[C@@H]2C1CC1	0	.	-15	0	0	.	.	.	.
CCc1ccc(CCNC(=O)OCCCN2CCC3(CCC(c4ccccc4)CC3)C2=O)cc1 (centres undefined)	7	.	-1	1	3	.	.	.	.
CC1=N/C(=C/c2ccco2)C(=O)O1	4	-4	14	10	13*	7	10*	-52	54*
COc1cc(O)c(C(C)=O)c(CC(=O)O)c1	10	6	-5	28*	31*	-4	33*	-118	59*
C=CCON1C(=O)C(=O)N(OCC=C)[C@H]2CCCC[C@H]21	2	-6	-7	2	81*	0	5	-26	0
Cn1nnnc1Sc1ncnc2scc(-c3cnc(N)nc3)c12	-1	.	12	-1	1	.	.	.	.
O=C(NCc1ccccc1)c1cc(-c2ccco2)on1	3	2	-3	0	16*	-9	0	0	1
O=C(C1CCCN1S(=O)(=O)c1ccc(Cl)s1)N1CCN(c2ccccc2)CC1 (centres undefined)	-3	.	0	-1	-4	.	.	.	.
CC1CN(C)C(C)C/C1=N/Oc1ccccc1[N+](=O)[O-] (centres undefined)	-7	-6	16	-5	26*	0	1	-3	1
CCNc1ccc(Br)cc(C(=O)/C=C/c2ccc3c(c2)OCO3)c1=O	3	-4	1	6	23*	17	1	-6	41*
Cc1nnc(OCc2nc3ccccc3n2C)c2ccccc12	6	-4	8	3	-1	-7	.	.	.
N#Cc1cccc(C(=O)N2CCC(Oc3cccnc3)CC2)c1	5	.	7	-1	4	.	.	.	.
CC(COc1cccc([N+](=O)[O-])c1)CN1CCC(C(O)(c2ccccc2)c2ccccc2)CC1 (centres undefined)	0	.	-7	0	-5	.	.	.	.
c1ccc(-n2c(SCc3cccc4ccccc34)nnc2-c2ccncc2)cc1	-1	.	-4	0	-1	.	.	.	.
OCCNc1nc(Nc2ccccc2)nc2ccccc12	1	-5	-2	3	-2	1	.	.	.
C=CCNC(=S)N/N=C(\C)c1cccc(OC)c1	2	10	-3	-3	2	-13	.	.	.
Cc1cccc(N/N=C/c2ccc(O)c(O)c2O)c1	7	-4	-11	7	70*	8	9.1*	-46	29*
O=C(NCc1ccco1)c1ccc(S(=O)(=O)N2CCOCC2)cc1	0	9	11	12	14*	3	2	-8	20*
C=CCN(c1ccccc1Cl)S(=O)(=O)c1cccc(C(=O)NCCc2ccc(OC)cc2)c1	-3	1	9	-1	90*	7	-1	2	-9
CC(Sc1nnc(-c2ccccc2Br)o1)C(=O)N1CCOCC1 (centres undefined)	-7	9	17	-1	23*	-12	-2	8	-4
Cc1ccc(NC(=O)CN2C(=O)N/C(=C/c3ccco3)C2=O)cc1	11	4	4	34*	21*	2	14*	-69	26*
COc1ccc(/C=N\NC(=O)c2cc(O)c(O)c(O)c2)cc1CN1CCN(c2ccc(F)cc2)CC1	-1	8	4	11	20*	8	37*	-188	38*
O=C(NC12CC3CC(CC(C3)C1)C2)c1ccc(-c2ccc(Cl)cc2)o1	4	0	4	-6	-1	1	.	.	.
SMILES	MBD2 DNA inh	ARFGAP1 inhibitor	TDP2 absorb	UHRF1 binding	LEDGF integ inh	ASAP1 inh	IN multimer act	TR-FRET interf	IN-LEDGF confirm
COc1ccc(NC(=S)N(CCCN2CCCCC2)Cc2cccs2)cc1	0	-5	-1	-4	87*	-12	0	-2	-6
CN(Cc1ccccc1)c1cc2c(c3c1ccn3C)C1CCC2C1 (centres undefined)	-2	9	1	-4	52*	-1	-1	3	-5
CCC[C@H]1[C@@H](NC(=O)c2cccc(N(C)C)c2)CC[C@@]23CCCN2C(=O)CCC[C@@H]13	1	.	6	-2	-2	.	.	.	.
O=C(Nc1ccccc1C(=O)N1CCN(c2cccc(Cl)c2)CC1)C1=CSCCO1	-1	10	7	-1	81*	5	-1	7	0
CC1CCN(C2=NC(=O)N(c3ccc(Br)cc3)C(=O)C2)CC1	1	.	1	0	0	.	.	.	.
COc1ccc(-n2c(COc3ccc(Cl)cc3)nnc2SCc2nc3ccccc3[nH]2)cc1	-3	.	-4	0	3	.	.	.	.
O=C(COC(=O)c1cc([N+](=O)[O-])ccc1N1CCCC1)Nc1ccccc1OC(F)F	-5	3	-10	0	-8	8	.	.	.
C[C@@H]1O[C@@H](Oc2c(-c3cc(O)c(O)c(O)c3)oc3cc(O)cc(O)c3c2=O)[C@H](O)[C@H](O)[C@H]1O	-4	-10	-8	5	55*	-9	53*	-189	63*
CC1(c2nnc(Cc3ccccc3)o2)CC(c2cccnc2)=NO1 (centres undefined)	-2	13	5	6	92*	2	0	0	-1
O=C(Nc1ccc(F)cc1)OCc1cn(Cc2cc(F)cc(F)c2)nn1	3	.	7	-2	-1	.	.	.	.

High-throughput results (PubChem BioAssay)
